Laboratory results as given in ChEMBL document CHEMBL1128432, “Structure-activity relationships for inhibition of type 1 and 2 human 5 alpha-reductase and human adrenal 3 beta-hydroxy-delta 5-steroid dehydrogenase/3-keto-delta 5-steroid isomerase by 6-azaandrost-4-en-3-ones: optimization of the C17 substituent” (J Med Chem, 1995).

Experiments:
[1] = target: T1, 3-oxo-5-alpha-steroid 4-dehydrogenase 1 (Homo sapiens, UniProt P18405); test: Inhibition of recombinant steroid 5-alpha-reductase type I
T1 sequence (P18405 whole entry): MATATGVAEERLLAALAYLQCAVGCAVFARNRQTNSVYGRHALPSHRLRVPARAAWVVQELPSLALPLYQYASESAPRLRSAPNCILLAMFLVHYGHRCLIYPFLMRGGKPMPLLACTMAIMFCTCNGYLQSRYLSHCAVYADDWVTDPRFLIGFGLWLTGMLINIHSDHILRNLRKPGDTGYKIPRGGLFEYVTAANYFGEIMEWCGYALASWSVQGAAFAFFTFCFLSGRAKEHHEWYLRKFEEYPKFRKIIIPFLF

[2] = target: T2, 3-oxo-5-alpha-steroid 4-dehydrogenase 2 (Homo sapiens, UniProt P31213); test: Inhibitory activity measured on human steroid 5-alpha-reductase type 2
T2 sequence (P31213 whole entry): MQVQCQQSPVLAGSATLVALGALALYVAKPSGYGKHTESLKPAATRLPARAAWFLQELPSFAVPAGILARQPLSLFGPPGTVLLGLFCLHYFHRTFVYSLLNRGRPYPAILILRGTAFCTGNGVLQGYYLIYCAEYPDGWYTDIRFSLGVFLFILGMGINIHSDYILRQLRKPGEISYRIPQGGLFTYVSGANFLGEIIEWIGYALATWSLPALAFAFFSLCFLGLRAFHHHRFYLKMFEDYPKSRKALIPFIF

[3] = Inhibition of recombinant human adrenal 3-beta-hydroxy-delta-5-steroid dehydrogenase
[4] = test system: Rattus norvegicus; test: % reduction in prostate weight when compared with T-treated controls was measured in castrated rat at 10 mg/kg/day po administration; format: functional, Prostate gland
How it was run: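 Castrated male rats, 8 per group, given 10 mg/kg/day orally alongside testosterone. The readout is ventral prostate weight reduction versus testosterone-treated controls, expressed relative to finasteride run as an internal standard in each experiment.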

[5] = Bioavailability in dog (Beagle) at t1/2 (dose 5 mg/kg i.v.); format: ADME, organism-based, Canis lupus familiaris; settings: in vivo, iv
How it was run: (§1)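 Male beagles dosed intravenously (5 mg/kg for these lines), 2–5 animals. Blood half-life measured in hours after iv dosing; % bioavailability reported alongside.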

[6] = Plasma half life in beagles after iv administration of 5 mg/kg.; format: ADME, organism-based, Canis lupus familiaris; set-up: dose 5 mg/kg, route intravenous; settings: beagle, dog; how it was run: as §1
[7] = target: T3, 3-oxo-5-alpha-steroid 4-dehydrogenase 1 (Rattus norvegicus, UniProt P24008); test: Inhibition of recombinant Steroid 5-alpha-reductase type I was evaluated as binding affinity (in vitro)
T3 sequence (P24008 whole entry): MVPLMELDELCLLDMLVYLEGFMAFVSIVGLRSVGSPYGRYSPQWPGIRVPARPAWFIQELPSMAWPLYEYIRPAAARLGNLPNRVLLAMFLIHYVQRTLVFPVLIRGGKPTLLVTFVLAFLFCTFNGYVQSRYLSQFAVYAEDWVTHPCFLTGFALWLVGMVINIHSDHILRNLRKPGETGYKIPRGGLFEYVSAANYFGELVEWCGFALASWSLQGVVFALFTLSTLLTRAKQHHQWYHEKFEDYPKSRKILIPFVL

[8] = Plasma half life in beagles after iv administration.; settings: beagle, dog
[9] = target: T4, 3-oxo-5-alpha-steroid 4-dehydrogenase 2 (Rattus norvegicus, UniProt P31214); test: Inhibitory activity was measured on rat Steroid 5-alpha-reductase type 2
T4 sequence (P31214 whole entry): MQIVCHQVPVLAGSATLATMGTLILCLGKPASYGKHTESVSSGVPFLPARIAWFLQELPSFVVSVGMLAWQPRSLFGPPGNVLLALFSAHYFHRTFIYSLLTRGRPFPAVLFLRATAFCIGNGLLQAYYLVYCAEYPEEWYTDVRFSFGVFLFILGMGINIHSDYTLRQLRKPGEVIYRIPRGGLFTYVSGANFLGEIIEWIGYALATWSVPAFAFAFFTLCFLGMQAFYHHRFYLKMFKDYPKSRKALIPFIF
How it was run: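 Recombinant rat type 2 5α-reductase, assayed by the same procedure as the human type 2 assay, with changes specific to the rat enzymes.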

[10] = Inhibition of […] rat adrenal 3-beta-hydroxy-delta-5-steroid dehydrogenase
How it was run: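 Rat adrenal microsomes from homogenization and differential centrifugation. Started with 8 nM [3H]DHEA, stopped at 15 min with ethanol, and androstenedione measured by radio-HPLC. Kiapp from nonlinear regression, converted to Ki with Km 21 nM.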

[11] = target: T1, 3-oxo-5-alpha-steroid 4-dehydrogenase 1; test: (§2) Inhibition of recombinant Steroid 5-alpha-reductase type I was evaluated as binding affinity of the compound
[12] = target: T3, 3-oxo-5-alpha-steroid 4-dehydrogenase 1; test: as §2
[13] = 4 mg/kg, in the assay text read “dose 4 mg/kg i.v.” for “dose 5 mg/kg i.v.”

Row | Structure (SMILES) | Ki [1] [nM] | IC50 [2] [nM] | Ki [3] [nM] | also measured
1 | CC(C)(C)c1ccc(Br)cc1NC(=O)[C@H]1CCC2C3CNC4=CC(=O)CC[C@]4(C)C3CC[C@@]21C (some centres not stated) | 4.2 | < 0.1 | 820 | –
2 | C[C@]12CCC(=O)C(Cl)=C1NCC1C2CC[C@@]2(C)C1CC[C@@H]2C(=O)NC1(c2ccc(Cl)cc2)CCCC1 (some centres not stated) | 0.6 | < 0.1 | 490 | Reduction of prostate weight [4]: 49%; bioavailability ([5]; 5 mg/kg): 74%; half-life [6]: 19 h
3 | CC(C)(C)c1ccc(-c2ccc(Cl)cc2)cc1NC(=O)[C@H]1CCC2C3CNC4=CC(=O)CC[C@]4(C)C3CC[C@@]21C (some centres not stated) | 3.4 | < 0.1 | 1200 | –
4 | CC(C)(C)c1ccc(-c2ccc(C(C)(C)C)c(NC(=O)[C@H]3CCC4C5CNC6=CC(=O)CC[C@]6(C)C5CC[C@@]43C)c2)cc1 (some centres not stated) | 1.3 | < 0.1 | 8900 | –
5 | CC(C)(C)NC(=O)[C@H]1CC[C@H]2[C@@H]3CC[C@H]4NC(=O)C=C[C@]4(C)[C@H]3CC[C@]12C [FINASTERIDE] | – | – | 11000 | Ki [7]: 6.8 nM; half-life [8]: 4.2 h; IC50 [9]: 0.28 nM; Ki [10]: 150 nM
6 | CC(C)(C)c1ccc(C2(NC(=O)[C@H]3CCC4C5CNC6=CC(=O)CC[C@]6(C)C5CC[C@@]43C)CCCC2)cc1 (some centres not stated) | 3 | < 0.1 | 1500 | –
7 | CC(C)(C)c1ccc(C2(NC(=O)[C@H]3CCC4C5CNC6=CC(=O)CC[C@]6(C)C5CC[C@@]43C)CCCCC2)cc1 (some centres not stated) | 1.5 | < 0.1 | 2200 | –
8 | CC(C)(C)c1ccc(C(F)(F)F)cc1NC(=O)[C@H]1CCC2C3CNC4=CC(=O)CC[C@]4(C)C3CC[C@@]21C (some centres not stated) | 8.8 | < 0.1 | 1600 | half-life [8]: 8.8 h; Ki [9]: 0.17 nM; Reduction in prostate weight [4]: 100%; Ki [10]: 140 nM; bioavailability [5, 13]: 67%; Ki [12]: 0.1 nM
9 | C[C@]12CCC(=O)C=C1NCC1C2CC[C@@]2(C)C1CC[C@@H]2C(=O)Nc1cc(C(F)(F)F)ccc1C(F)(F)F (some centres not stated) | 4 | < 0.1 | 300 | half-life [8]: 31 h; Ki [9]: 1.1 nM; Reduction in prostate weight [4]: 130%; Ki [10]: 50 nM; bioavailability [5, 13]: 100%; Ki [12]: 0.27 nM
10 | CC(C)(C)c1ccc(C2(NC(=O)[C@H]3CCC4C5CNC6=CC(=O)CC[C@]6(C)C5CC[C@@]43C)CCCCCC2)cc1 (some centres not stated) | 3.6 | < 0.1 | 1500 | –
11 | C[C@]12C=CC(=O)NC1CCC1C2CC[C@@]2(C)C1CC[C@@H]2C(=O)NC1(c2ccc(Cl)cc2)CCCC1 (some centres not stated) | – | < 0.1 | 9000 | IC50 [11]: 0.9 nM
12 | CC(C)(C)c1ccc(Cl)cc1NC(=O)[C@H]1CCC2C3CNC4=CC(=O)CC[C@]4(C)C3CC[C@@]21C (some centres not stated) | 7.5 | < 0.1 | 760 | –
13 | CC(C)(C)c1ccc(-c2ccccc2)cc1NC(=O)[C@H]1CCC2C3CNC4=CC(=O)CC[C@]4(C)C3CC[C@@]21C (some centres not stated) | 4.6 | < 0.1 | 830 | –
14 | C[C@]12CC[C@H]3[C@@H](CNC4=C(Cl)C(=O)CC[C@@]43C)[C@@H]1CC[C@@H]2C(=O)Nc1c(C(F)(F)F)cccc1C(F)(F)F (stereo in doubt; 25) | 0.6 | – | 370 | –
15 | C[C@]12CCC(=O)C=C1NCC1C2CC[C@@]2(C)C1CC[C@@H]2C(=O)NC1(c2ccc(Cl)cc2)CCCC1 (some centres not stated) | 6.8 | < 0.1 | 1600 | Ki [7]: 0.07 nM; half-life [8]: 12 h; Ki [9]: 0.12 nM; Reduction in prostate weight [4]: 130%; Ki [10]: 97 nM; bioavailability ([5]; 5 mg/kg): 79%
16 | CC(C)(C)c1ccc(C(C)(C)C)c(NC(=O)[C@H]2CCC3C4CNC5=CC(=O)CC[C@]5(C)C4CC[C@@]32C)c1 (some centres not stated) | 5 | < 0.1 | 500 | –
17 | CC(C)(C)c1cc(Br)ccc1NC(=O)[C@H]1CCC2C3CNC4=CC(=O)CC[C@]4(C)C3CC[C@@]21C (some centres not stated) | 5.3 | < 0.1 | 390 | –
18 | C[C@]12CCC(=O)C=C1NCC1C2CC[C@@]2(C)C1CC[C@@H]2C(=O)NC1(c2ccc(Cl)cc2)CCCCC1 (some centres not stated) | 3.1 | < 0.1 | 1800 | –

Stronger by Ki [3], values ahead:

Row | Ki [1] [nM] | IC50 [2] [nM] | Ki [3] [nM] | Structure (SMILES) | also measured
19 | 1100 | 0.5 | 19 | CC(C)(C)c1ccc(-c2ccc(C(F)(F)F)cc2NC(=O)[C@H]2CCC3C4CNC5=CC(=O)CC[C@]5(C)C4CC[C@@]32C)cc1 (some centres not stated) | –
20 | 6.7 | < 0.1 | 130 | C[C@]12CCC(=O)C=C1NCC1C2CC[C@@]2(C)C1CC[C@@H]2C(=O)NC1(c2ccc(Cl)cc2Cl)CC1 (some centres not stated) | –
21 | 0.2 | < 0.1 | 19 | CC1=C2NCC3C(CC[C@@]4(C)C3CC[C@@H]4C(=O)Nc3cc(C(F)(F)F)ccc3C(F)(F)F)[C@@]2(C)CCC1=O (some centres not stated) | –
22 | 0.2 | < 0.1 | 160 | C[C@]12CC[C@H]3[C@@H](CNC4=C(Cl)C(=O)CC[C@@]43C)[C@@H]1CC[C@@H]2C(=O)Nc1cc(C(F)(F)F)ccc1C(F)(F)F (stereo in doubt; 27) | –
23 | 8 | < 0.1 | 7.8 | CC(C)(C)c1cc(NC(=O)[C@H]2CCC3C4CNC5=CC(=O)CC[C@]5(C)C4CC[C@@]32C)cc(C(C)(C)C)c1 (some centres not stated) | –
24 | 0.5 | < 0.1 | 200 | CC1=C2NCC3C(CC[C@@]4(C)C3CC[C@@H]4C(=O)Nc3cc(C(F)(F)F)ccc3C(C)(C)C)[C@@]2(C)CCC1=O (some centres not stated) | –
25 | – | – | 160 | CC(C)(C)NC(=O)[C@H]1CC[C@H]2[C@@H]3CC=C4C=C(C(=O)O)CC[C@]4(C)[C@H]3CC[C@]12C [EPRISTERIDE] | IC50 [11]: 1600 nM
26 | – | < 0.1 | 280 | C[C@]12CCC(C(=O)O)=CC1=CCC1C2CC[C@@]2(C)C1CC[C@@H]2C(=O)NC1(c2ccc(Cl)cc2)CCCC1 (some centres not stated) | IC50 [11]: 60 nM
27 | 27 | 0.2 | 85 | CC(C)(C)c1ccccc1NC(=O)[C@H]1CCC2C3CNC4=CC(=O)CC[C@]4(C)C3CC[C@@]21C (some centres not stated) | –
28 | 240 | – | 10 | C[C@]12CCC(=O)C=C1NCC1C2CC[C@@]2(C)C1CC[C@@H]2C(=O)Nc1ccccc1 (some centres not stated) | –
29 | 26 | 0.2 | 58 | C[C@]12CCC(=O)C=C1NCC1C2CC[C@@]2(C)C1CC[C@@H]2C(=O)Nc1cc(C(F)(F)F)cc(C(F)(F)F)c1 (some centres not stated) | –
